# Columns and labels:
# Format in all cases: functional
# [1] = system: CWR22R; assay: Antiproliferative activity against human 22Rv1 cells assessed as reduction in cell growth incubated for 96 hrs by propidium iodide based 2D monolayer assay; settings: 22Rv1, 96 h
# Outline: (§1)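 After 24 h recovery, compound in medium or medium alone (control wells) was added at 10 half-log concentrations from 0.0032 to 100 µM, in triplicate, with at most 0.3% DMSO. After 96 h, wells were PBS-washed, stained with 7 µg/ml PI and 0.1% Triton X-100, and fluorescence read at 530/620 nm. IC50 came from a 4-parameter fit, geometric mean.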
# [2] = system: LNCaP; assay: Antiproliferative activity against human LNCAP cells assessed as reduction in cell growth incubated for 96 hrs by propidium iodide based 2D monolayer assay; outline: as §1
# [3] = system: VCaP; assay: Antiproliferative activity against human VCaP cells assessed as reduction in cell growth incubated for 96 hrs by propidium iodide based 2D monolayer assay
# Outline: (§2)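 VCaP cells in RPMI 1640 with 10% FCS at 37 °C, 5% CO2, seeded 4,000–20,000 cells/well and left 24 h before dosing. Compounds from DMSO stocks were diluted in half-log steps in medium, 10 concentrations 0.0032–100 μM, triplicate wells, max 0.3% DMSO. After 96 h, cells were washed, stained with 7 μg/ml propidium iodide plus 0.1% Triton X-100 for 1–2 h at room temperature, and fluorescence read at ex 530/em 620 nm.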
# [4] = system: VCaP; assay: Antiproliferative activity against human VCaP cells assessed as T/C value at 3.2 x 10^-2 uM incubated for 96 hrs by propidium iodide based 2D monolayer assay; outline: as §2
# [5] = system: VCaP; assay: Antiproliferative activity against human VCaP cells assessed as T/C value at 3.2 x 10^-1 uM incubated for 96 hrs by propidium iodide based 2D monolayer assay; outline: as §2
# [6] = system: VCaP; assay: Antiproliferative activity against human VCaP cells assessed as T/C value at 1 uM incubated for 96 hrs by propidium iodide based 2D monolayer assay
# Outline: (§3)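 Cells were kept in RPMI 1640 with 25 mM HEPES, 10% FCS and gentamicin at 37 °C under 5% CO2, and plated at 4,000-20,000 cells/well. After 24 h recovery, compound in medium or medium alone (control wells) was added at 10 half-log concentrations from 0.0032 to 100 µM, in triplicate, with at most 0.3% DMSO. After 96 h, wells were PBS-washed, stained with 7 µg/ml PI and 0.1% Triton X-100, and fluorescence read at 530/620 nm. IC50 came from a 4-parameter fit, geometric mean.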
# [7] = system: VCaP; assay: Antiproliferative activity against human VCaP cells assessed as T/C value at 3.2 uM incubated for 96 hrs by propidium iodide based 2D monolayer assay; outline: as §3
# [8] = system: VCaP; assay: Antiproliferative activity against human VCaP cells assessed as T/C value at 1 x 10^1 uM incubated for 96 hrs by propidium iodide based 2D monolayer assay; outline: as §3
# [9] = system: VCaP; assay: Antiproliferative activity against human VCaP cells assessed as T/C value at 1 x 10^2 uM incubated for 96 hrs by propidium iodide based 2D monolayer assay; outline: as §3
# [10] = system: LNCaP; assay: Antiproliferative activity against human LNCAP cells assessed as T/C value at 3.2 x 10^-3 uM incubated for 96 hrs by propidium iodide based 2D monolayer assay; outline: as §3
# [11] = system: LNCaP; assay: Antiproliferative activity against human LNCAP cells assessed as T/C value at 1 x 10^-2 uM incubated for 96 hrs by propidium iodide based 2D monolayer assay; outline: as §3
# [12] = system: LNCaP; assay: Antiproliferative activity against human LNCAP cells assessed as T/C value at 3.2 x 10^-2 uM incubated for 96 hrs by propidium iodide based 2D monolayer assay; outline: as §3
# [13] = system: LNCaP; assay: Antiproliferative activity against human LNCAP cells assessed as T/C value at 1 x 10^-1 uM incubated for 96 hrs by propidium iodide based 2D monolayer assay; outline: as §3
# [14] = system: LNCaP; assay: Antiproliferative activity against human LNCAP cells assessed as T/C value at 3.2 x 10^-1 uM incubated for 96 hrs by propidium iodide based 2D monolayer assay; outline: as §3
# [15] = system: LNCaP; assay: Antiproliferative activity against human LNCAP cells assessed as T/C value at 1 uM incubated for 96 hrs by propidium iodide based 2D monolayer assay; outline: as §3
# [16] = system: LNCaP; assay: Antiproliferative activity against human LNCAP cells assessed as T/C value at 3.2 uM incubated for 96 hrs by propidium iodide based 2D monolayer assay; outline: as §3
# [17] = system: LNCaP; assay: Antiproliferative activity against human LNCAP cells assessed as T/C value at 1 x 10^1 uM incubated for 96 hrs by propidium iodide based 2D monolayer assay; outline: as §3
# [18] = system: LNCaP; assay: Antiproliferative activity against human LNCAP cells assessed as T/C value at 3.2 x 10^1 uM incubated for 96 hrs by propidium iodide based 2D monolayer assay; outline: as §3
# [19] = system: CWR22R; assay: Antiproliferative activity against human 22Rv1 cells assessed as T/C value at 3.2 x 10^-3 uM incubated for 96 hrs by propidium iodide based 2D monolayer assay; outline: as §3
# [20] = system: CWR22R; assay: Antiproliferative activity against human 22Rv1 cells assessed as T/C value at 1 x 10^-2 uM incubated for 96 hrs by propidium iodide based 2D monolayer assay; outline: as §3
# [21] = system: CWR22R; assay: Antiproliferative activity against human 22Rv1 cells assessed as T/C value at 3.2 x 10^-2 uM incubated for 96 hrs by propidium iodide based 2D monolayer assay; outline: as §3
# [22] = system: CWR22R; assay: Antiproliferative activity against human 22Rv1 cells assessed as T/C value at 1 x 10^-1 uM incubated for 96 hrs by propidium iodide based 2D monolayer assay; outline: as §3
# [23] = system: CWR22R; assay: Antiproliferative activity against human 22Rv1 cells assessed as T/C value at 1 uM incubated for 96 hrs by propidium iodide based 2D monolayer assay; outline: as §3
# [24] = system: CWR22R; assay: Antiproliferative activity against human 22Rv1 cells assessed as T/C value at 3.2 x 10^1 uM incubated for 96 hrs by propidium iodide based 2D monolayer assay; outline: as §3
# [25] = system: CWR22R; assay: Antiproliferative activity against human 22Rv1 cells assessed as T/C value at 1 x 10^2 uM incubated for 96 hrs by propidium iodide based 2D monolayer assay; outline: as §3
# [26] = system: DU-145; assay: Antiproliferative activity against human DU145 cells assessed as T/C value at 3.2 x 10^-3 uM incubated for 96 hrs by propidium iodide based 2D monolayer assay; outline: as §1
# [27] = system: DU-145; assay: Antiproliferative activity against human DU145 cells assessed as T/C value at 1 x 10^-2 uM incubated for 96 hrs by propidium iodide based 2D monolayer assay; outline: as §1
# [28] = system: DU-145; assay: Antiproliferative activity against human DU145 cells assessed as T/C value at 3.2 x 10^-2 uM incubated for 96 hrs by propidium iodide based 2D monolayer assay; outline: as §1
# [29] = system: DU-145; assay: Antiproliferative activity against human DU145 cells assessed as T/C value at 1 x 10^-1 uM incubated for 96 hrs by propidium iodide based 2D monolayer assay; outline: as §1
# [30] = system: DU-145; assay: Antiproliferative activity against human DU145 cells assessed as T/C value at 3.2 uM incubated for 96 hrs by propidium iodide based 2D monolayer assay; outline: as §3
# [31] = system: DU-145; assay: Antiproliferative activity against human DU145 cells assessed as T/C value at 3.2 x 10^1 uM incubated for 96 hrs by propidium iodide based 2D monolayer assay; outline: as §3
# [32] = system: DU-145; assay: Antiproliferative activity against human DU145 cells assessed as T/C value at 1 x 10^2 uM incubated for 96 hrs by propidium iodide based 2D monolayer assay; outline: as §3
Compound,IC50 [1] [µM],IC50 [2] [µM],IC50 [3] [µM],T/C [4],T/C [5],T/C [6],T/C [7],T/C [8],T/C [9],T/C [10],T/C [11],T/C [12],T/C [13],T/C [14],T/C [15],T/C [16],T/C [17],T/C [18] [%],T/C [19],T/C [20],further results
CC1(C)C(=O)N(c2cccc(S(F)(F)(F)(F)F)c2)C(=S)N1c1cccc(C(F)(F)F)c1,100,3.4,100,87%,87%,84%,71%,74%,60%,92%,94%,73%,91%,80%,74%,63%,23%,33,94%,96%,IC70 [1]: > 100 µM; IC70 [2]: 4.31 µM; IC70 [3]: > 100 µM; T/C [21]: 96%; T/C [22]: 96%; T/C [23]: 85%; T/C [24]: 58%; T/C [25]: 55%; T/C [26]: 101%; T/C [27]: 94%; T/C [28]: 96%; T/C [29]: 101%; T/C [30]: 105%; T/C [31]: 85%; T/C [32]: 76%
CC(O)(COc1cccc(S(F)(F)(F)(F)F)c1)C(=O)Nc1ccc([N+](=O)[O-])c(C(F)(F)F)c1 (racemic),5.4,3.3,5.3,86 - 107%,94 - 113%,94 - 108%,81 - 87%,22%,5 - 11%,92 - 98%,94 - 104%,92 - 95%,87 - 113%,100 - 103%,84 - 93%,54 - 71%,1 - 3%,-1,97 - 104%,100 - 106%,IC70 [1]: 5.77 to 6.98 µM; IC70 [2]: 4.37 to 5.15 µM; IC70 [3]: 7.82 to 8.69 µM; T/C [21]: 108 - 110%; T/C [22]: 106 - 110%; T/C [23]: 101 - 109%; T/C [24]: 2%; T/C [25]: 2 - 3%; T/C [26]: 111 - 116%; T/C [27]: 115 - 122%; T/C [28]: 116 - 124%; T/C [29]: 118 - 124%; T/C [30]: 116%; T/C [31]: 1%; T/C [32]: 1%
CC(O)(COc1cc(C(F)(F)F)cc(C(F)(F)F)c1)C(=O)Nc1ccc(S(F)(F)(F)(F)F)cc1 (racemic),7,2.3,2.6,95%,87%,88%,37%,23%,5%,90%,88%,100%,99%,93%,90%,26%,6%,2,106%,99%,IC70 [1]: 8.27 µM; IC70 [2]: 2.97 µM; IC70 [3]: 4.53 µM; T/C [21]: 99%; T/C [22]: 104%; T/C [23]: 108%; T/C [24]: 8%; T/C [25]: 4%; T/C [26]: 102%; T/C [27]: 103%; T/C [28]: 105%; T/C [29]: 109%; T/C [30]: 117%; T/C [31]: 5%; T/C [32]: 1%
CC(O)(COc1ccccc1C(F)(F)F)C(=O)Nc1ccc(S(F)(F)(F)(F)F)cc1 (racemic),1.4,1.2,3.1,87 - 93%,73 - 91%,58 - 85%,19 - 45%,11 - 28%,5 - 10%,91 - 100%,85 - 89%,88 - 94%,83 - 84%,83 - 84%,25 - 60%,2 - 7%,1 - 2%,1,101 - 106%,99 - 104%,T/C [21]: 100 - 108%; T/C [22]: 93 - 107%; T/C [23]: 9 - 81%; T/C [24]: 1 - 3%; T/C [25]: 1 - 2%; T/C [26]: 102 - 112%; T/C [27]: 103 - 119%; T/C [28]: 108 - 125%; T/C [29]: 108 - 127%; T/C [30]: 15 - 117%; T/C [31]: 4%; T/C [32]: 1%

# Source: ChEMBL document CHEMBL4364301 (Eur J Med Chem, 2019)
